Results from ChEMBL document CHEMBL5329147, “Synthesis of tryptanthrin appended dispiropyrrolidine oxindoles and their antibacterial evaluation” (RSC Med Chem, 2023).

Assays:
[1] = tested on: Staphylococcus aureus; assay: Antibacterial activity against methicillin resistant Staphylococcus aureus NRS 193 assessed as bacterial growth inhibition incubated for 18 to 24 hrs by broth microdilution method; type: functional; conditions: time 18-24 hrs
Procedure, shortened: (§1)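 CLSI broth microdilution in MHBII; overnight starter cultures (single MHA colony, 37 °C, shaking) adjusted by OD600 to 10^6 CFU/mL. Compounds from DMSO stocks (10 mg/mL), two-fold series 64–0.5 mg/L. Incubation 37 °C, 18-24 h. MIC = lowest concentration with no visible growth. Three independent determinations, each in duplicate.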

[2] = tested on: Staphylococcus aureus; assay: Antibacterial activity against methicillin resistant Staphylococcus aureus NRS 129 assessed as bacterial growth inhibition incubated for 18 to 24 hrs by broth microdilution method; type: functional; conditions: time 18-24 hrs; procedure, shortened: as §1
[3] = tested on: Staphylococcus aureus; assay: Antibacterial activity against methicillin resistant Staphylococcus aureus NRS 191 assessed as bacterial growth inhibition incubated for 18 to 24 hrs by broth microdilution method; type: functional; conditions: time 18-24 hrs; procedure, shortened: as §1
[4] = tested on: Staphylococcus aureus; assay: Synergistic antibacterial activity against Staphylococcus aureus ATCC 29213 assessed as bacterial growth inhibition incubated for 24 hrs in presence of gentamycin by checkerboard assay; type: functional
Procedure, shortened: (§2)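 Checkerboard in 96-well plates: two-fold serial dilutions, one agent along abscissa, partner antibiotic along ordinate. Wells received ~10⁵ CFU/mL S. aureus ATCC 29213 in MHBII. Incubation 37 °C, 24 h. ΣFIC = FIC A + FIC B, each FIC being combination MIC divided by MIC alone.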

[5] = tested on: Staphylococcus aureus; assay: Antibacterial activity against Staphylococcus aureus ATCC 29213 assessed as bacterial growth inhibition incubated for 18 to 24 hrs by broth microdilution method; type: functional; conditions: Staphylococcus aureus, ATCC 29213; time 18-24 hrs; read-out: MIC
Procedure, shortened: (§3)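 CLSI broth microdilution. Overnight starter cultures (single colony, MHBII, 37 °C, shaking 18–24 h) were diluted by OD600 to 10^6 CFU/mL in MHBII. Two-fold dilutions from […] were made from 10 mg/mL DMSO stocks, then incubated 37 °C for 18-24 h. The MIC was the lowest concentration with no visible growth. Three independent runs, duplicate samples.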

[6] = tested on: Vero; assay: Cytotoxicity against African green monkey Vero cells assessed as cell viability incubated for 72 hrs by MTT assay; type: toxicity, cell-based; conditions: chlorocebus sabaeus
Procedure, shortened: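 MTT assay on Vero cells, ~10^3 cells/well, 37 °C, 5% CO2. Compound was added at 24 h (100-12.5 μg/mL) for 72 h, then MTT for 4 h at 37 °C. Formazan was dissolved in DMSO and read at 540 nm. CC50 was the lowest concentration giving 50% viability loss. Doxorubicin positive control; triplicate.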

[7] = tested on: Klebsiella pneumoniae; assay: Antibacterial activity against Klebsiella pneumoniae BAA 1705 assessed as bacterial growth inhibition incubated for 18 to 24 hrs by broth microdilution method; type: functional; conditions: time 18-24 hrs; procedure, shortened: as §3
[8] = tested on: Acinetobacter baumannii; assay: Antibacterial activity against Acinetobacter baumannii BAA-1605 assessed as bacterial growth inhibition incubated for 18 to 24 hrs by broth microdilution method; type: functional; conditions: time 18-24 hrs; procedure, shortened: as §3
[9] = tested on: Escherichia coli; assay: Antibacterial activity against Escherichia coli ATCC 25922 assessed as bacterial growth inhibition incubated for 18 to 24 hrs by broth microdilution method; type: functional; conditions: time 18-24 hrs; procedure, shortened: as §3
[10] = tested on: Staphylococcus aureus; assay: Antibacterial activity against methicillin resistant Staphylococcus aureus NRS 186 assessed as bacterial growth inhibition incubated for 18 to 24 hrs by broth microdilution method; type: functional; conditions: time 18-24 hrs; procedure, shortened: as §1
[11] = tested on: Staphylococcus aureus; assay: Antibacterial activity against methicillin sensitive Staphylococcus aureus ATCC 29213 assessed as bacterial growth inhibition incubated for 18 to 24 hrs by broth microdilution method; type: functional; conditions: time 18-24 hrs; procedure, shortened: as §1
[12] = tested on: Staphylococcus aureus; assay: Synergistic antibacterial activity against Staphylococcus aureus ATCC 29213 assessed as fractional inhibitory concentration index incubated for 24 hrs in the presence of meropenem by checkerboard assay; type: functional
Procedure, shortened: (§4)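 Checkerboard in 96-well plates. The test agent was diluted two-fold along one axis and the partner antibiotic two-fold along the other, with ~10^5 CFU/mL inoculum, 37 °C for 24 h. ΣFIC = FIC A + FIC B, each FIC being the MIC in combination divided by the MIC alone.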

[13] = tested on: Staphylococcus aureus; assay: Antibacterial activity against methicillin resistant Staphylococcus aureus NRS 198 assessed as bacterial growth inhibition incubated for 18 to 24 hrs by broth microdilution method; type: functional; conditions: time 18-24 hrs; procedure, shortened: as §1
[14] = tested on: Staphylococcus aureus; assay: Synergistic antibacterial activity against Staphylococcus aureus ATCC 29213 assessed as fractional inhibitory concentration index incubated for 24 hrs in the presence of linezolid by checkerboard assay; type: functional; procedure, shortened: as §4
[15] = tested on: Staphylococcus aureus; assay: Synergistic antibacterial activity against Staphylococcus aureus ATCC 29213 assessed as bacterial growth inhibition incubated for 24 hrs in presence of ceftazidime by checkerboard assay; type: functional; procedure, shortened: as §2
[16] = tested on: Staphylococcus aureus; assay: Synergistic antibacterial activity against Staphylococcus aureus ATCC 29213 assessed as bacterial growth inhibition incubated for 24 hrs in presence of meropenem by checkerboard assay; type: functional; procedure, shortened: as §2
[17] = tested on: Staphylococcus aureus; assay: Synergistic antibacterial activity against Staphylococcus aureus ATCC 29213 assessed as fractional inhibitory concentration index incubated for 24 hrs in the presence of ceftazidime by checkerboard assay; type: functional; procedure, shortened: as §4
[18] = tested on: Staphylococcus aureus; assay: Antibacterial activity against methicillin resistant Staphylococcus aureus NRS 119 assessed as bacterial growth inhibition incubated for 18 to 24 hrs by broth microdilution method; type: functional; conditions: time 18-24 hrs; procedure, shortened: as §1
[19] = tested on: Staphylococcus aureus; assay: Synergistic antibacterial activity against Staphylococcus aureus ATCC 29213 assessed as fractional inhibitory concentration index incubated for 24 hrs in the presence of gentamycin by checkerboard assay; type: functional; procedure, shortened: as §4
[20] = tested on: Staphylococcus aureus; assay: Synergistic antibacterial activity against Staphylococcus aureus ATCC 29213 assessed as bacterial growth inhibition incubated for 24 hrs in presence of rifampicin by checkerboard assay; type: functional; procedure, shortened: as §2
[21] = tested on: Staphylococcus aureus; assay: Antibacterial activity against methicillin resistant Staphylococcus aureus NRS 194 assessed as bacterial growth inhibition incubated for 18 to 24 hrs by broth microdilution method; type: functional; conditions: time 18-24 hrs; procedure, shortened: as §1
[22] = tested on: Staphylococcus aureus; assay: Synergistic antibacterial activity against Staphylococcus aureus ATCC 29213 assessed as fractional inhibitory concentration index incubated for 24 hrs in the presence of levofloxacin by checkerboard assay; type: functional; procedure, shortened: as §4
[23] = tested on: Staphylococcus aureus; assay: Synergistic antibacterial activity against Staphylococcus aureus ATCC 29213 assessed as fractional inhibitory concentration index incubated for 24 hrs in the presence of rifampicin by checkerboard assay; type: functional; procedure, shortened: as §4
[24] = tested on: Staphylococcus aureus; assay: Antibacterial activity against vancomycin resistant Staphylococcus aureus […] 12 assessed as bacterial growth inhibition incubated for 18 to 24 hrs by broth microdilution method; type: functional; conditions: time 18-24 hrs; procedure, shortened: as §1
[25] = tested on: Staphylococcus aureus; assay: Synergistic antibacterial activity against Staphylococcus aureus ATCC 29213 assessed as bacterial growth inhibition incubated for 24 hrs in presence of minocycline by checkerboard assay; type: functional; procedure, shortened: as §2
[26] = tested on: Staphylococcus aureus; assay: Synergistic antibacterial activity against Staphylococcus aureus ATCC 29213 assessed as bacterial growth inhibition incubated for 24 hrs in presence of daptomycin by checkerboard assay; type: functional; procedure, shortened: as §2
[27] = tested on: Staphylococcus aureus; assay: Synergistic antibacterial activity against Staphylococcus aureus ATCC 29213 assessed as fractional inhibitory concentration index incubated for 24 hrs in the presence of daptomycin by checkerboard assay; type: functional; procedure, shortened: as §4
[28] = tested on: Staphylococcus aureus; assay: Bactericidal activity against Staphylococcus aureus ATCC 29213 assessed as reduction in bacterial load at 10 times of MIC incubated for 24 hrs by time kill analysis; type: functional
Procedure, shortened: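 Time-kill assay. ~10^6 CFU/mL in MHBII was exposed to 1X and 10X MIC, 37 °C with shaking for 24 h. Samples were taken at 0, 1, 6 and 24 h, serially diluted in PBS, plated on MHA and incubated 37 °C 18–20 h. Colonies were counted as CFU/mL survivors. Three repeats in duplicate; mean plotted.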

[29] = tested on: Staphylococcus aureus; assay: Synergistic antibacterial activity against Staphylococcus aureus ATCC 29213 assessed as bacterial growth inhibition incubated for 24 hrs in presence of linezolid by checkerboard assay; type: functional; procedure, shortened: as §2
[30] = tested on: Staphylococcus aureus; assay: Antibacterial activity against methicillin resistant Staphylococcus aureus NRS 192 assessed as bacterial growth inhibition incubated for 18 to 24 hrs by broth microdilution method; type: functional; conditions: time 18-24 hrs; procedure, shortened: as §1
[31] = tested on: Staphylococcus aureus; assay: Synergistic antibacterial activity against Staphylococcus aureus ATCC 29213 assessed as fractional inhibitory concentration index incubated for 24 hrs in the presence of vancomycin by checkerboard assay; type: functional; procedure, shortened: as §4
[32] = tested on: Staphylococcus aureus; assay: Synergistic antibacterial activity against Staphylococcus aureus ATCC 29213 assessed as bacterial growth inhibition incubated for 24 hrs in presence of vancomycin by checkerboard assay; type: functional; procedure, shortened: as §2
[33] = tested on: Staphylococcus aureus; assay: Synergistic antibacterial activity against Staphylococcus aureus ATCC 29213 assessed as fractional inhibitory concentration index incubated for 24 hrs in the presence of minocycline by checkerboard assay; type: functional; procedure, shortened: as §4
[34] = tested on: Staphylococcus aureus; assay: Synergistic antibacterial activity against Staphylococcus aureus ATCC 29213 assessed as bacterial growth inhibition incubated for 24 hrs in presence of levofloxacin by checkerboard assay; type: functional; procedure, shortened: as §2
[35] = tested on: Staphylococcus aureus; assay: Antibacterial activity against vancomycin resistant Staphylococcus aureus […] 4 assessed as bacterial growth inhibition incubated for 18 to 24 hrs by broth microdilution method; type: functional; conditions: time 18-24 hrs; procedure, shortened: as §1
[36] = tested on: Pseudomonas aeruginosa; assay: Antibacterial activity against Pseudomonas aeruginosa ATCC 27853 assessed as bacterial growth inhibition incubated for 18 to 24 hrs by broth microdilution method; type: functional; conditions: time 18-24 hrs; procedure, shortened: as §3
[37] = Selectivity ratio of CC50 for African green monkey Vero cells to MIC against Staphylococcus aureus ATCC 29213; type: toxicity, cell-based

CCN1C(=O)[C@@]2(CN(C)C3(c4cc(Br)ccc4-n4c3nc3ccccc3c4=O)C2(C#N)C#N)c2ccccc21 (stereo partly drawn)
> 64 µg/mL: MIC [7] | MIC [8] | MIC [9] | MIC [36]
40: selectivity ratio [37]
0.125 µg/mL: MIC [2] | MIC [5] | MIC [11] | MIC [13] | MIC [18] | MIC [30]
0.5 µg/mL: MIC [21] | MIC [35]
0.063 µg/mL: MIC [3]
0.25 µg/mL: MIC [1] | MIC [4] | MIC [10] | MIC [15] | MIC [16] | MIC [20] | MIC [24] | MIC [25] | MIC [26] | MIC [29] | MIC [32] | MIC [34]
Non-Toxic: Activity [6]
~2.7 log10CFU/ml: Activity ([28]; record 2)
2: FIC [12] | FIC [14] | FIC [17] | FIC [19] | FIC [22] | FIC [23] | FIC [27] | FIC [31] | FIC [33]
active: Activity [28] Dose-Dependent Effect
